36 compounds from ChEMBL document CHEMBL4699574, “Discovery of Ketone-Based Covalent Inhibitors of Coronavirus 3CL Proteases for the Potential Therapeutic Treatment of COVID-19” (J Med Chem, 2020) can be followed below.

SMILES strings stand for the structures.

The nature of series [1]: Reversible inhibition of SARS coronavirus Urbani 3CL protease(9985 to 10902) using TAMRA-SITSAVLQSGFRKMK(DABCYL)-OH as substrate measured for 10 mins by FRET assay. In short, it runs like this: (§1)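 SARS CoV-1 3CLpro FRET assay; each value calculated from at least eight data points, with at least two independent determinations.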
The next series has as its system SARS-CoV. Nature of the series: Antiviral activity against SARS COV-1 infected in monkey vero 76 cells assessed as reduction in virus-induced cytopathic effect measured after 66 hrs by neutral red method or cell titer glo-based luminescence assay. In kind it is functional, organism-based. As to conditions: Severe acute respiratory syndrome-related coronavirus. A general note: Protection from cytopathic effect is a common read-out in antiviral testing.

Series [2] deals with SARS coronavirus Urbani. Put plainly: Irreversible inhibition of SARS coronavirus Urbani 3CL protease (9985 to 10902) assessed as first order inhibition rate constant (Kobs/I ratio) using TAMRA-SITSAVLQSGFRKMK(DABCYL)-OH as substrate measured for 10 mins by FRET assay. In short, it runs like this: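 SARS CoV-1 3CL protease activity was monitored by a FRET read-out. Irreversible, time-dependent inactivation was expressed as kobs/I. Each value was calculated from at least eight data points, with at least two independent determinations.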

Series [3] in a line: Permeability of compound in human Caco-2 cells. In kind it is ADME, cell-based. Background: Passage across Caco-2 layers is used to estimate intestinal permeability.
The nature of series [4]: Irreversible inhibition of SARS coronavirus Urbani 3CL protease (9985 to 10902) using TAMRA-SITSAVLQSGFRKMK(DABCYL)-OH as substrate measured for 10 mins by FRET assay. The method, boiled down: as §1
The nature of series [5]: Metabolic stability in human plasma assessed as half-life at 1 uM incubated for 60 mins by LC/MS analysis. In kind it is ADME, cell-free.
Series [6] can be described thus: Solubility of the compound in vehicle formulations. In kind it is physicochemical.
A short description of series [7]: Glutathione reactivity in pH 7.8 Tris buffer assessed as half-life at 1 uM measured after 30 mins by LC/MS analysis. In kind it is ADME.
The test system of series [8] is SARS coronavirus Urbani. Put plainly: Irreversible inhibition of SARS coronavirus Urbani 3CL protease (9985 to 10902) at 1 uM using TAMRA-SITSAVLQSGFRKMK(DABCYL)-OH as substrate measured for 10 mins by FRET assay relative to control.

In general, IC50 refers to the concentration at which inhibition is half-maximal. For orientation: EC50 means the midpoint of the concentration-response curve. Compound `CCOCC(=O)[C@H](C[C@@H]1CCNC1=O)NC(=O)[C@H](CC(C)(C)C)NC(=O)c1cc2ccccc2[nH]1` came in with an IC50 in [1] of 112 nM. Also, in the series with SARS-CoV, the EC50 was found to be 20000 nM. Take `COc1cccc2[nH]c(C(=O)N[C@@H](CC(C)C)C(=O)N[C@@H](C[C@@H]3CCNC3=O)C(=O)CCl)cc12`: the K with SARS coronavirus Urbani [2] came to 283000 M⁻¹ s⁻¹. Compound `CC(C)(C)C[C@H](NC(=O)c1cc2ccccc2[nH]1)C(=O)N[C@@H](C[C@@H]1CCNC1=O)C(=O)CO` showed an IC50 in series [1] of 20 nM. Besides, the EC50 with SARS-CoV was 17000 nM.

Consider `CCCC[C@H](NC(=O)c1cc2c(OC)cccc2[nH]1)C(=O)N[C@@H](C[C@@H]1CCNC1=O)C(=O)CO`, for which inhibition in series [1] was half-maximal at 20 nM (IC50). Further, the EC50 in the series on SARS-CoV turned out to be 10000 nM. The permeability result in series [3] is recorded as “Impermeable”. As for `COCC(=O)[C@H](C[C@@H]1CCNC1=O)NC(=O)[C@H](CC(C)(C)C)NC(=O)[C@H]1CCCO1`, in series [1], the IC50 was 1080 nM. Moreover, the EC50 in the series on SARS-CoV was more than 100000 nM. The compound `COc1cccc2[nH]c(C(=O)N[C@@H](CC(C)C)C(=O)N[C@@H](C[C@@H]3CCNC3=O)C(=O)COC(=O)C(C)(C)C)cc12` registered a half-inhibitory concentration (IC50) in series [4] of 230 nM.

Regarding `COc1cccc2[nH]c(C(=O)N[C@@H](CC(C)C)C(=O)N[C@@H](C[C@@H]3CCNC3=O)C(=O)COC(=O)c3ccc(C#N)cc3)cc12`, 53 nM corresponded to half-maximal inhibition in series [4] (IC50). Consider `COCC(=O)[C@H](C[C@@H]1CCNC1=O)NC(=O)[C@H](CC(C)(C)C)NC(=O)c1cc2ccccc2[nH]1`, for which, in series [1], the IC50 came out at 105 nM. For the same compound, the EC50 in the series on SARS-CoV turned out to be 46000 nM. Usually half-life stands for the time needed for the level to fall by half in the phase considered. Consider `COc1cccc2[nH]c(C(=O)N[C@@H](CC(C)C)C(=O)N[C@@H](C[C@@H]3CCNC3=O)C(=O)COC(=O)c3c(Cl)cccc3Cl)cc12`, for which, in the series on SARS coronavirus Urbani [2], the K is 63000 M⁻¹ s⁻¹. Moreover, the half-life at 1 µM in series [5] was more than 4 h; in series [7], more than 1 h. For the same compound, the EC50 in the series on SARS-CoV came to 290 nM. In [6], the solubility entry is on record as “Insoluble”.

Consider `COc1ccc(C(=O)OCC(=O)[C@H](C[C@@H]2CCNC2=O)NC(=O)[C@H](CC(C)C)NC(=O)c2cc3c(OC)cccc3[nH]2)cc1`, for which it took 79 nM to reach half-maximal inhibition in series [4] (IC50). With `CC(C)C[C@H](NC(=O)[C@H]1CCCO1)C(=O)N[C@@H](C[C@@H]1CCNC1=O)C(=O)COC(=O)c1c(Cl)cccc1Cl`, the K in the series on SARS coronavirus Urbani [2] was found to be 5830 M⁻¹ s⁻¹. In series [1], `COc1cccc2[nH]c(C(=O)N(C)[C@@H](CC(C)C)C(=O)N[C@@H](C[C@@H]3CCNC3=O)C(=O)CO)cc12` registered an IC50 of 83 nM. For the same compound, in the series with SARS-CoV, the EC50 stood at 19000 nM. Besides, in [3], the permeability result was “Impermeable”. In series [4], `COc1cccc2[nH]c(C(=O)N[C@@H](CC(C)C)C(=O)N[C@@H](C[C@@H]3CCNC3=O)C(=O)COC(=O)c3ccc(F)cc3)cc12` had an IC50 of 82 nM. With `COCC(=O)[C@H](C[C@@H]1CCNC1=O)NC(=O)[C@H](CC(C)C)NC(=O)c1cc2ccccc2[nH]1`, the half-inhibitory concentration (IC50) in series [1] worked out at 131 nM. The EC50 in the series with SARS-CoV worked out at 45000 nM. `COc1cccc2[nH]c(C(=O)N[C@@H](CC3CCCCC3)C(=O)N[C@@H](C[C@@H]3CCNC3=O)C(=O)CO)cc12` gave an IC50 in [1] of 44 nM. In the series with SARS-CoV, the EC50 amounted to 14000 nM. Moreover, in series [3], the permeability entry is given as “Impermeable”. In turn, `COc1cccc2[nH]c(C(=O)N[C@@H](CC(C)C)C(=O)N[C@@H](C[C@@H]3CCNC3=O)C(=O)COC(=O)c3ccccc3)cc12` yielded an IC50 in series [4] of 86 nM.

As to `COc1cccc2[nH]c(C(=O)N[C@@H](CC(C)(C)C)C(=O)N[C@@H](C[C@@H]3CCNC3=O)C(=O)CO)cc12`, inhibition in series [1] was half-maximal at 7 nM (IC50). The EC50 in the series on SARS-CoV came to 10000 nM. Moreover, in series [3], the permeability result is reported as “Impermeable”.

With `COc1cccc2[nH]c(C(=O)N[C@@H](CC(C)C)C(=O)N[C@@H](C[C@@H]3CCNC3=O)C(=O)COC(=O)c3c(C)cccc3C)cc12`, 74 nM corresponded to half-maximal inhibition in [4] (IC50). Regarding `COc1cccc2[nH]c(C(=O)N[C@@H](CCC(C)C)C(=O)N[C@@H](C[C@@H]3CCNC3=O)C(=O)CO)cc12`, in series [1], the IC50 came to 34 nM. Also, the EC50 in the series on SARS-CoV is 33000 nM. For the same compound, the permeability result in series [3] is on record as “Impermeable”. For `CC(C)C[C@H](NC(=O)c1nc2ccccc2[nH]1)C(=O)N[C@@H](C[C@@H]1CCNC1=O)C(=O)COC(=O)c1c(Cl)cccc1Cl`, the K in the series on SARS coronavirus Urbani [2] was found to be 30300 M⁻¹ s⁻¹.

In series [1], `COCC(=O)[C@H](C[C@@H]1CCNC1=O)NC(=O)[C@H](CC(C)C)NC(=O)c1cc2c(OC)cccc2[nH]1` had a 50% inhibitory concentration (IC50) of 53 nM. In addition, in the series on SARS-CoV, the EC50 is 31000 nM. The corresponding values for `COCC(=O)[C@H](C[C@@H]1CCNC1=O)NC(=O)[C@H](CC(C)(C)C)NC(=O)c1cc2c(OC)cccc2[nH]1` are 35 nM and 32000 nM. Consider `COc1cccc2[nH]c(C(=O)N[C@@H](CC(C)C)C(=O)N[C@@H](C[C@@H]3CCNC3=O)C(=O)COC(=O)c3ccc(C#N)cc3F)cc12`, for which the K in the series with SARS coronavirus Urbani [2] stood at 13300 M⁻¹ s⁻¹. `COc1cccc2[nH]c(C(=O)N[C@@H](CC(C)C)C(=O)N[C@@H](C[C@@H]3CCNC3=O)C(=O)COC(=O)c3ccccc3C#N)cc12` displayed an IC50 in series [4] of 17 nM.

`CC(=O)N[C@@H](CC(C)C)C(=O)N[C@@H](C[C@@H]1CCNC1=O)C(=O)COC(=O)c1c(Cl)cccc1Cl` yielded an IC50 in series [4] of 1030 nM. In turn, `CC(C)(C)C[C@H](NC(=O)[C@H]1CCCO1)C(=O)N[C@@H](C[C@@H]1CCNC1=O)C(=O)CO` came in with an IC50 in series [1] of 91 nM. Also, in the series with SARS-CoV, the EC50 is 33000 nM. `COc1cccc2[nH]c(C(=O)N[C@@H](CC(C)C)C(=O)N[C@@H](C[C@@H]3CCNC3=O)C(=O)COC(=O)c3ccc(Cl)cc3O)cc12`: in the series with SARS coronavirus Urbani [2], the K stood at 11500 M⁻¹ s⁻¹. In series [4], `COc1cccc2[nH]c(C(=O)N[C@@H](CC(C)C)C(=O)N[C@@H](C[C@@H]3CCNC3=O)C(=O)COC(=O)c3ccc(C)cc3)cc12` came in with an IC50 of 87 nM. Same read-out and setting: with `COc1cccc2[nH]c(C(=O)N[C@@H](CC(C)C)C(=O)N[C@@H](C[C@@H]3CCNC3=O)C(=O)COC(=O)c3ccc(Cl)cc3)cc12` the figure was 97 nM.

In series [4], `COc1cccc2[nH]c(C(=O)N[C@@H](CC(C)C)C(=O)N[C@@H](C[C@@H]3CCNC3=O)C(=O)COC(=O)C3CC3)cc12` gave a 50% inhibitory concentration (IC50) of 182 nM.

Turning to `COc1cccc2[nH]c(C(=O)N[C@@H](Cc3ccccc3)C(=O)N[C@@H](C[C@@H]3CCNC3=O)C(=O)CO)cc12`, the IC50 in series [1] was 103 nM. Besides, the EC50 in the series with SARS-CoV was 47000 nM. For the same compound, the permeability result in series [3] is recorded as “Impermeable”. `COc1cccc2[nH]c(C(=O)N[C@@H](CC(C)C)C(=O)N[C@@H](C[C@@H]3CCNC3=O)C(=O)COC(C)=O)cc12` showed an IC50 in series [4] of 220 nM. With `COc1cccc2[nH]c(C(=O)N[C@@H](CC(C)C)C(=O)N[C@@H](C[C@@H]3CCNC3=O)C(=O)COC(=O)c3c(F)cccc3F)cc12`, the K with SARS coronavirus Urbani [2] was found to be 12800 M⁻¹ s⁻¹. The inhibition is the drop in the measured response relative to a control, in per cent. For the compound `CC(C)C[C@H](NC(=O)OC(C)(C)C)C(=O)N[C@@H](C[C@@H]1CCNC1=O)C(=O)COC(=O)c1c(Cl)cccc1Cl`, in the series on SARS coronavirus Urbani [8], the inhibition worked out at 24%. In turn, `CC(C)C[C@H](NC(=O)c1cc2ccccc2[nH]1)C(=O)N[C@@H](C[C@@H]1CCNC1=O)C(=O)CO` showed an IC50 in series [1] of 38 nM. In addition, in the series on SARS-CoV, the EC50 stood at 20000 nM. Compound `COc1cccc(OC)c1C(=O)OCC(=O)[C@H](C[C@@H]1CCNC1=O)NC(=O)[C@H](CC(C)C)NC(=O)c1cc2c(OC)cccc2[nH]1` returned an IC50 in series [4] of 205 nM.
